Assay results reported in ChEMBL document CHEMBL1151705, “Novel azalides derived from 16-membered macrolides. Part II: Isolation of the linear 9-formylcarboxylic acid and its sequential macrocyclization with an amino alcohol or an azidoamine” (2008).
Values after ≈ are worked out from the molar mass of the structure shown.

Experiments:
Streptococcus pneumoniae [1] = assay: Antimicrobial activity against Streptococcus pneumoniae 10 expressing mefA after 20 hrs by agar dilution method; assay type: functional
Method in brief: (§1)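 Streptococci, H. influenzae and M. catarrhalis were precultured on blood agar plates. Suspensions of about 10⁶ CFU/ml were inoculated onto sensitivity disk agar supplemented with 5% horse blood and incubated at 37 °C for 20 h. MIC was read as the lowest drug concentration with no visible growth.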

Staphylococcus aureus [2] = assay: Antimicrobial activity against drug-susceptible Staphylococcus aureus 2 after 20 hrs by agar dilution method; assay type: functional
Method in brief: (§2)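 Agar dilution MIC. S. aureus seed culture was grown in sensitivity test broth. Cell suspension (about 10⁶ CFU/ml) was inoculated onto sensitivity disk agar with 5% horse blood and incubated at 37 °C for 20 h. MIC was the lowest drug concentration that prevented visible growth.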

Streptococcus pneumoniae [3] = assay: Antimicrobial activity against Streptococcus pneumoniae 7 expressing inducible ermB after 20 hrs by agar dilution method; assay type: functional; method in brief: as §1
Streptococcus pyogenes [4] = assay: Antimicrobial activity against Streptococcus pyogenes 3 expressing mefA after 20 hrs by agar dilution method; assay type: functional; method in brief: as §1
Haemophilus influenzae [5] = assay: Antimicrobial activity against drug-susceptible Haemophilus influenzae 4 after 20 hrs by agar dilution method; assay type: functional; method in brief: as §1
Haemophilus influenzae [6] = assay: Antimicrobial activity against drug-susceptible Haemophilus influenzae 1 after 20 hrs by agar dilution method; assay type: functional; method in brief: as §1
Streptococcus pneumoniae [7] = assay: Antimicrobial activity against Streptococcus pneumoniae 9 expressing mefA after 20 hrs by agar dilution method; assay type: functional; method in brief: as §1
Streptococcus pneumoniae [8] = assay: Antimicrobial activity against drug-susceptible Streptococcus pneumoniae 3 after 20 hrs by agar dilution method; assay type: functional; method in brief: as §1
Haemophilus influenzae [9] = assay: Antimicrobial activity against drug-susceptible Haemophilus influenzae 3 after 20 hrs by agar dilution method; assay type: functional; method in brief: as §1
Haemophilus influenzae [10] = assay: Antimicrobial activity against drug-susceptible Haemophilus influenzae 2 after 20 hrs by agar dilution method; assay type: functional; method in brief: as §1
Staphylococcus aureus [11] = assay: Antimicrobial activity against drug-susceptible Staphylococcus aureus 3 after 20 hrs by agar dilution method; assay type: functional; method in brief: as §2
Streptococcus pneumoniae [12] = assay: Antimicrobial activity against Streptococcus pneumoniae 8 expressing inducible ermB after 20 hrs by agar dilution method; assay type: functional; method in brief: as §1
Streptococcus pneumoniae [13] = assay: Antimicrobial activity against drug-susceptible Streptococcus pneumoniae DP1 Type1 after 20 hrs by agar dilution method; assay type: functional; method in brief: as §1
Streptococcus pneumoniae [14] = assay: Antimicrobial activity against drug-susceptible Streptococcus pneumoniae 2 after 20 hrs by agar dilution method; assay type: functional; method in brief: as §1
Staphylococcus aureus [15] = assay: Antimicrobial activity against Staphylococcus aureus 6 expressing inducible ermC after 20 hrs by agar dilution method
Moraxella catarrhalis [16] = assay: Antimicrobial activity against drug-susceptible Moraxella catarrhalis 2 after 20 hrs by agar dilution method; assay type: functional; method in brief: as §1
Streptococcus pyogenes [17] = assay: Antimicrobial activity against drug-susceptible Streptococcus pyogenes 1 after 20 hrs by agar dilution method; assay type: functional; method in brief: as §1
Moraxella catarrhalis [18] = assay: Antimicrobial activity against drug-susceptible Moraxella catarrhalis 1 after 20 hrs by agar dilution method; assay type: functional; method in brief: as §1
Staphylococcus aureus [19] = assay: Antimicrobial activity against Staphylococcus aureus 5 expressing inducible ermB after 20 hrs by agar dilution method; assay type: functional; method in brief: as §2
Staphylococcus aureus [20] = assay: Antimicrobial activity against drug-susceptible Staphylococcus aureus 209P JC-1 after 20 hrs by agar dilution method; assay type: functional; method in brief: as §2
[21] = Haemophilus influenzae, 20 h, read-out: MIC

MIC (Streptococcus pneumoniae [1]) [µg/mL]	MIC (Staphylococcus aureus [2]) [µg/mL]	MIC (Streptococcus pneumoniae [3]) [µg/mL]	MIC (Streptococcus pyogenes [4]) [µg/mL]	MIC (Haemophilus influenzae [5]) [µg/mL]	MIC (Haemophilus influenzae [6]) [µg/mL]	MIC (Streptococcus pneumoniae [7]) [µg/mL]	MIC (Streptococcus pneumoniae [8]) [µg/mL]	MIC (Haemophilus influenzae [9]) [µg/mL]	MIC (Haemophilus influenzae [10]) [µg/mL]	MIC (Staphylococcus aureus [11]) [µg/mL]	MIC (Streptococcus pneumoniae [12]) [µg/mL]	MIC (Streptococcus pneumoniae [13]) [µg/mL]	MIC (Streptococcus pneumoniae [14]) [µg/mL]	MIC (Staphylococcus aureus [15]) [µg/mL]	MIC (Moraxella catarrhalis [16]) [µg/mL]	MIC (Streptococcus pyogenes [17]) [µg/mL]	MIC (Moraxella catarrhalis [18]) [µg/mL]	MIC (Staphylococcus aureus [19]) [µg/mL]	MIC (Staphylococcus aureus [20]) [µg/mL]	Structure (SMILES)	other results
0.25 (≈ 0.257 µM)	4 (≈ 4.12 µM)	64 (≈ 65.9 µM)	2 (≈ 2.06 µM)	16 (≈ 16.5 µM)	32 (≈ 32.9 µM)	0.25 (≈ 0.257 µM)	0.25 (≈ 0.257 µM)	8 (≈ 8.24 µM)	1 (≈ 1.03 µM)	1 (≈ 1.03 µM)	64 (≈ 65.9 µM)	0.13 (≈ 0.134 µM)	0.25 (≈ 0.257 µM)	2 (≈ 2.06 µM)	4 (≈ 4.12 µM)	0.5 (≈ 0.515 µM)	4 (≈ 4.12 µM)	2 (≈ 2.06 µM)	2 (≈ 2.06 µM)	CCOC(=O)[C@H]1[C@H](C)O[C@@H](O[C@H]2[C@H](N(C)C)[C@@H](O)[C@H](O[C@H]3[C@@H](CC=O)C[C@@H](C)[C@@H](O)CN(C)CCC(/C=C/Cc4ccnc5ccccc45)NC(=O)C[C@@H](OC(=O)CC)[C@@H]3OC)O[C@@H]2C)C[C@@]1(C)O (stereo in doubt)	–
0.25 (≈ 0.257 µM)	8 (≈ 8.22 µM)	64 (≈ 65.8 µM)	2 (≈ 2.06 µM)	8 (≈ 8.22 µM)	64 (≈ 65.8 µM)	0.25 (≈ 0.257 µM)	0.25 (≈ 0.257 µM)	16 (≈ 16.4 µM)	2 (≈ 2.06 µM)	2 (≈ 2.06 µM)	64 (≈ 65.8 µM)	0.13 (≈ 0.134 µM)	0.25 (≈ 0.257 µM)	4 (≈ 4.11 µM)	8 (≈ 8.22 µM)	0.5 (≈ 0.514 µM)	8 (≈ 8.22 µM)	4 (≈ 4.11 µM)	4 (≈ 4.11 µM)	CCOC(=O)[C@H]1[C@H](C)O[C@@H](O[C@H]2[C@H](N(C)C)[C@@H](O)[C@H](O[C@H]3[C@@H](CC=O)C[C@@H](C)[C@@H](O)CN(C)CCC(CCCc4ccnc5ccccc45)NC(=O)C[C@@H](OC(=O)CC)[C@@H]3OC)O[C@@H]2C)C[C@@]1(C)O (stereo in doubt; form 2)	–
0.06 (≈ 0.0607 µM)	0.5 (≈ 0.506 µM)	16 (≈ 16.2 µM)	0.25 (≈ 0.253 µM)	8 (≈ 8.1 µM)	16 (≈ 16.2 µM)	0.06 (≈ 0.0607 µM)	0.03 (≈ 0.0304 µM)	8 (≈ 8.1 µM)	–	0.25 (≈ 0.253 µM)	16 (≈ 16.2 µM)	0.015 (≈ 0.0152 µM)	0.06 (≈ 0.0607 µM)	0.5 (≈ 0.506 µM)	1 (≈ 1.01 µM)	0.06 (≈ 0.0607 µM)	1 (≈ 1.01 µM)	0.25 (≈ 0.253 µM)	0.25 (≈ 0.253 µM)	CCOC(=O)[C@H]1[C@H](C)O[C@@H](O[C@H]2[C@H](N(C)C)[C@@H](O)[C@H](O[C@H]3[C@@H](CC=O)C[C@@H](C)[C@@H](O)CN(C)CC(CCCc4ccnc5ccccc45)CCOC(=O)C[C@@H](OC(=O)CC)[C@@H]3OC)O[C@@H]2C)C[C@@]1(C)O (stereo in doubt; form 2)	MIC (Haemophilus influenzae [10]; [21]): 2 µg/mL (≈ 2.02 µM)
1 (≈ 1.01 µM)	4 (≈ 4.06 µM)	>128	4 (≈ 4.06 µM)	128 (≈ 130 µM)	>128	1 (≈ 1.01 µM)	0.5 (≈ 0.507 µM)	128 (≈ 130 µM)	–	2 (≈ 2.03 µM)	>128	0.5 (≈ 0.507 µM)	1 (≈ 1.01 µM)	4 (≈ 4.06 µM)	16 (≈ 16.2 µM)	1 (≈ 1.01 µM)	16 (≈ 16.2 µM)	2 (≈ 2.03 µM)	2 (≈ 2.03 µM)	CCOC(=O)[C@H]1[C@H](C)O[C@@H](O[C@H]2[C@H](N(C)C)[C@@H](O)[C@H](O[C@H]3[C@@H](CC=O)C[C@@H](C)[C@@H](O)CN(C)CC(/C=C\Cc4ccnc5ccccc45)CCOC(=O)C[C@@H](OC(=O)CC)[C@@H]3OC)O[C@@H]2C)C[C@@]1(C)O (stereo in doubt; form 2)	MIC (Haemophilus influenzae [10]; [21]): 32 µg/mL (≈ 32.4 µM)
